Results reported in ChEMBL document CHEMBL1132218, “3-Amino-5-phenoxythiophenes: syntheses and structure-function studies of a novel class of inhibitors of cellular L-triiodothyronine uptake” (J Med Chem, 1999).

Columns and labels:
[1] = Partition coefficient (logP); type: physicochemical; conditions: octanol/water
Method in brief: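 Octanol–water partition coefficient calculated computationally, not measured experimentally.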

HepG2 = experiment: Compound was tested for inhibition of L-T3 (triiodothyronine) uptake in human HepG2 hepatoma cells at 10e-5 M; type: functional
Method in brief: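 HepG2 cells kept in DMEM with 10% FCS at 37 °C, grown to confluence (2×10⁶ cells/well), then serum-free overnight. Incubated 2 min at 37 °C in DMEM with 10^-11 M [¹²⁵I]-L-T₃; solvent-matched controls; nondisplaceable uptake from duplicates with 10^-5 M unlabeled L-T₃. Five PBS (pH 7.4) washes at room temperature, 0.1 M NaOH harvest, cell-associated radioactivity counted.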

Row | SMILES | logP [1] | inhibition at 10 µM (HepG2) [%]
1 | N#Cc1c(Oc2ccccc2)sc(C(=O)c2ccccc2)c1N | 4.75 | 61
2 | Cc1cccc(Oc2sc(C(=O)c3ccccc3)c(N)c2C#N)c1 | 5.25 | 57
3 | COC(=O)c1sc(Oc2cccc(C)c2)c(C(N)=O)c1N | 3.61 | 40
4 | NC(=O)c1c(Oc2ccccc2)sc(C(=O)c2ccccc2)c1N | 3.6 | 60
5 | Cc1cccc(Oc2sc(C(=O)c3ccc([N+](=O)[O-])cc3)c(N)c2C#N)c1 | 5.03 | 16
6 | Cc1cccc(Oc2sc(C(N)=O)c(N)c2C#N)c1 | 2.69 | 23
7 | COC(=O)c1sc(Oc2cccc(C)c2)c(C#N)c1N | 4.16 | 19
8 | Cc1cccc(Oc2sc(C#N)c(N)c2C#N)c1 | 3.04 | 26
9 | N#Cc1sc(Oc2ccccc2)c(C#N)c1N | 2.54 | 21
10 | N#Cc1c(Oc2ccccc2)sc(C(N)=O)c1N | 2.19 | 14
11 | COC(=O)c1sc(Oc2ccccc2)c(C(N)=O)c1N | 3.11 | 26
12 | N#Cc1c(Oc2ccccc2)sc(C(=O)c2ccc([N+](=O)[O-])cc2)c1N | 4.53 | 18
13 | COC(=O)c1sc(Oc2ccccc2)c(C#N)c1N | 3.66 | 41
